Results from PubChem BioAssay AID624102 (Broad Institute, 2012).
The source made the active and inactive calls.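 How the source made its calls: active means fitted curve reaches a 35% signal drop at a concentration no higher than twice the top valid dose, in duplicate at both wavelengths; inactive means the rest, including activity in the opposite direction.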

Experiment: P. aeruginosa growth delay under iron chelation, dose response, whole organism, absorbance 405 nm, EDDHA, dry powder, set 8 (AID 624102)
Settings: P. aeruginosa with EDDHA, growth/pyoverdine A405, 24-30 h; series mostly up to 120 µM
Method in brief: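 System: Pseudomonas aeruginosa strain ATCC 15692, whole bacterial cells. Quantity: bacterial inoculum at final OD600 of 0.0000005. Buffer or medium: succinate M9 medium, pH 7.0, with 2 µM EDDHA iron chelator. Schedule: bacterial growth with compound for 24-30 h at 37 °C. Technique: absorbance at 405 nm reflecting pyoverdine production.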

outcome, inactive:
CCCCC(c1ccc(Cl)cc1)c1nn[nH]n1 (centres undefined)
N#Cc1cccc(C(C#N)c2ccc(F)cc2)n1 (centres undefined)
CCCCC(C#N)c1ccc(Cl)cc1 (centres undefined)
COCCC(C#N)c1ccc(Cl)cc1 (centres undefined)
COCCNC(C#N)c1ccc(Cl)cc1 (centres undefined)
N#CC(c1ccc(Cl)cc1)c1ccccn1 (centres undefined)
CN(C)CCCC(C#N)c1ccc(F)cc1 (centres undefined)
CCCCC(C#N)c1ccc(F)cn1 (centres undefined)
Clc1ccc(C(c2cccc(Cl)n2)c2nn[nH]n2)cc1 (centres undefined)
CCCCC(C#N)c1ccc(F)cc1 (centres undefined)
CCCCC(C#N)c1ccc(Cl)cn1 (centres undefined)
COCCOCCC(C#N)c1ccc(F)cc1 (centres undefined)
N#CC1c2ccc(Cl)cc2CCc2cccnc21 (centres undefined)
N#CC(c1ccc(C(F)(F)F)c(Cl)n1)c1ccccc1OC(F)(F)F (centres undefined)
N#CC(c1ccc(F)cc1)c1cccc(Cl)n1 (centres undefined)
N#CC(c1ccc(Cl)cc1)N1CCCC1 (centres undefined)
COCCOCCC(C#N)c1ccc(Cl)cc1 (centres undefined)
COCCC(C#N)c1ccc(F)cc1 (centres undefined)
CCCCC(C#N)c1ccccn1 (centres undefined)
